# sdo1 growth = growth rescue of sdo1-depleted yeast, primary screen, S. cerevisiae, bone marrow failure model; S. cerevisiae sdo1-depleted JHY4D growth rescue, OD600 30 h; hits give high values; pdr5 snq2 efflux-pump mutant strain; z-score at 10 µM; 140,000 compounds, 0.21% hits;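 active means z-score above 3 at both the 24 hr and the 30 hr optical density reads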;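 further: z-score against mean and SD of all compound wells on the same plate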
# RAM network inh = inhibitors of the yeast RAM network, primary screen, dse1pr::URA3 reporter, 5-FOA selection; inhibition, % at 50 µM; 190,000 compounds, 1.8% hits; S. cerevisiae dse1pr::URA3 reporter, 5-FOA growth OD615, 2 d; analog-sensitive cbk1-as2 kinase mutant strain;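 active means inhibition above a set limit, 3 SD over mean compound inhibition, cut at about 8.4% in these data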;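 further: 0% = DMSO-only wells with no growth and 100% = 10 µM 1-NA-PP1 full growth; inhibition rescues growth on 5-FOA so higher OD means more RAM inhibition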
# BB579 growth dn = growth inhibitors of yeast BB579 in restrictive medium, primary screen, yeast lifespan-shortening project, S. cerevisiae. inhibition, % at 10 µM. OD615, 48 h. 140,000 compounds, 0.51% hits;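 active means inhibition above a set limit, 3 SD over the mean compound inhibition, cut at about 44% in these data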
#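 System: Saccharomyces cerevisiae DeaD strain BB579, replicative lifespan model yeast. Buffer or medium: restrictive glucose-based CSMM-D medium. Doses: one dose, 10 µM compound with 0.25% DMSO. Timing: 4 h preincubation and 48 h exposure at 30 °C. Detection: turbidity as optical density at 615 nm. Benchmarks: amphotericin B 10 µg/mL, positive.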
# Yeast lifespan up = compounds extending yeast replicative lifespan, primary screen, S. cerevisiae, OD615 | S. cerevisiae growth with nicotinamide; deaD strain in restrictive glucose medium | 130,000 compounds, 0.68% hits | AID 775, 2007 | inhibition of the nicotinamide effect, % at 10 µM;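 active means inhibition above a set limit, placed 3 SD over the median of all compounds, cut at about 26% in these data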;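 further: 0% = nicotinamide-treated wells and 100% = cells grown without nicotinamide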
#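 assay system = DeaD-strain S. cerevisiae | measured by = absorbance at 615 nm | probe or stimulus = nicotinamide 1.5 mM | buffer or medium = CSMM-D glucose medium, restrictive | times = 48 h at 30 °C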
# * = called active by the depositor; x = no result given. The list is not random: actives were taken first. Their share in the collection is about 2.7%.
SMILES,sdo1 growth,RAM network inh,BB579 growth dn,Yeast lifespan up
CCOC(=O)c1cc(NC(=O)c2ccco2)ccc1N1CCOCC1,x,0,x,x
COCCNC(=S)NCCc1ccc(Cl)cc1Cl,x,1,x,x
CC(C)Cn1c2c(c(O)c(C(=O)Nc3ccc(F)cc3)c1=O)CCCC2,-0.31,7,-28,-10
Oc1ccc(/C=C/c2nc(-c3ccccc3O)n(-c3ccccc3)n2)cc1,-1.1,3,98*,-20
Cc1cc(C(=O)COC(=O)c2ccc[nH]c2=O)c(C)n1-c1ccc(F)cc1,0.84,-1,54*,17
CCCCOc1ccc(/C=C/C(=O)OCC(=O)N2CC(=O)Nc3ccccc32)cc1OCC,0.1,3,-10,0
CC(C)(C)OC(=O)[C@H]1[C@H](c2ccc([N+](=O)[O-])cc2)C2(C(=O)c3ccccc3C2=O)C2c3ccccc3C=NN21 (stereo not given in full),0.4,6,-15,43*
CCCN(CCC)CCNS(=O)(=O)c1ccc2c(c1)CCN2C(=O)C1CCC1,0.12,2,-69,-3
O=C(/C(=N\O)n1cncn1)c1ccc(Cl)cc1Cl,x,1,x,x
COc1cc(O)c(/C=N/NC(=O)c2ccncc2)c(OC)c1[N+](=O)[O-],x,0,x,x
O=C1CCCC/C1=N\Nc1ccc(OCc2ccccc2)cc1,0.71,1,92*,4
Cn1c(=O)c2nc(-c3ccccc3)oc2c2ccccc21,-2.8,3,78*,-23
CC1CCC2C(=O)N(c3ccc(Cc4ccncc4)cc3)C(=O)C2C1 (stereo not given),x,-1,x,x
CNC(=S)N(CCc1ccc(S(N)(=O)=O)cc1)C1CC(=O)N(c2ccccc2F)C1=O (stereo not given),x,9.4*,x,x
Cc1cc(C)c(NC(=O)COC(=O)CSc2ccc(Br)cc2C)c(C)c1,0.12,8,-44,9
COc1ccc(-c2cc(=O)c3ccccc3s2)cc1,-1.8,8.8*,-34,-29
COc1ccc(CN(C(=O)CSc2nnc(-c3c[nH]c4ccccc34)o2)c2ccc(F)cc2)cc1OC,-0.68,9.9*,-33,x
Cc1ccc(N/C(C(Cl)=C(Cl)Cl)=C(/Cl)[N+](=O)[O-])c(C)c1,-0.19,9.4*,-57,48*
O=C(Nc1nccs1)c1ccc(-c2ccc(Cl)cc2Cl)o1,-1.1,9.5*,-43,0
O=C(Cn1nc(-c2ccccc2)c2ccccc2c1=O)Nc1cccc(O)c1,x,2,x,x
CCCc1cc2c(=O)c(-c3nc4ccccc4s3)c(COCC(=O)O)oc2cc1O,x,2,x,x
CC(=O)C1=C(C)NC(SCC(=O)c2ccc(Cl)cc2)=C(C#N)C1CC(C)C (stereo not given),-0.37,9.1*,-38,-4
CCCCN=C(NNc1ccc(Br)cc1)C(=O)OCC,-1.8,-1,97*,-13
ClC(Cl)(c1nnnn1-c1ccccc1)c1nnnn1-c1ccccc1,-0.51,-2,-41,50*
Cc1ccc(/C=C/C(=O)c2ccccc(=O)c2O)cc1C,-0.04,1,99*,-10
SMILES,sdo1 growth,RAM network inh,BB579 growth dn,Yeast lifespan up
CCCSc1nc(N)cc(=O)[nH]1,0.46,1,-28,34*
Cc1ccccc1NC(=O)c1sc(Cl)nc1-c1ccccc1,-0.59,0,6,-11
CCc1ccc(N=CC23c4ccccc4C(c4ccccc42)C2C(=O)N(c4ccc(OC)cc4)C(=O)C23)cc1 (stereo not given),-1.5,4,-22,29*
C#CCNC(=O)C1=C[C@H](C(C)(C)C)C[C@H](OCc2ccc(CO)cc2)O1,x,2,x,x
O=[N+]([O-])c1cccc(/C=N\N=C2c3ccccc3-c3ccccc32)c1O,-1.3,9.9*,4,-4
Cn1nc(-c2ccc(Cl)cc2)nc2c(=O)n(C)c(=O)nc1-2,-3.1,-1,100*,-39
CCOC(=O)COc1cc([N+](=O)[O-])cc2cccnc12,x,2,x,x
CCN(c1ccccc1)S(=O)(=O)c1ccc(OCc2c(C)noc2C)cc1,-0.53,10*,-21,-8
CC1CC(C)CN(C(=O)Cn2c(=O)n(CCCCC(=O)NCc3ccco3)c(=O)c3ccccc32)C1 (stereo not given),0.3,11*,-33,-2
OC(COc1ccc2c(c1)OCO2)CN1CCN(c2ccc(F)cc2)CC1 (stereo not given),x,1,x,x

# Screening data deposited in PubChem BioAssay by several laboratories.
